HIF activator: HIF pathway transcriptional activators, primary screen, cell-based, U2OS HRE-luciferase, luminescence. U2OS HRE-luciferase reporter; normalized: DMSO 0%, desferrioxamine 100%. 0.32% of 300,000 active. AID 1910, 2009. activation, % at 7.5 µM (by protocol);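 active means mean activation of at least 10% of the iron chelator positive control signal, with at least half of replicates also reaching 10%; inconclusive means mean and replicate majority disagree about reaching 10%; inactive means mean and most replicates under 10%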
T cruzi repl: inhibitors of intracellular T. cruzi growth, primary screen, luminescence, NIH3T3 host cells | 1.4% of 300,000 active | AID 1885, 2009 | T. cruzi beta-gal in NIH3T3, 90 h | inhibition, % (concentration not given with the values);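 active means mean inhibition across valid replicates above about 55%, limit read from the data; inconclusive means mean below that limit but half or more replicates reach it; inactive means mean below it, under half of replicates reach it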;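 further: signal also drops with host cell toxicity which is not excluded here; 0% = plate median of DMSO wells and 100% = zero luminescence signal; higher percent means less beta-gal luminescence so fewer parasites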
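Assay system: NIH/3T3 host cells with β-galactosidase reporter T. cruzi; input: 5,000 host fibroblasts per well; compound: single 50 nL compound addition per well in DMSO; timing: ≥90 h infection period, 3 h prior cell attachment; measured by: GalScreen β-gal luminescence, detergent lysis, 60 min; evaluation: percent inhibition of parasite-derived β-gal signal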
HSF-1 act: HSF-1 activators, primary screen, NIH3T3-HGL cells, MG132 stress, luminescence, single point; NIH3T3-HGL HSF-1 luciferase reporter, 8 h; 100% = twice DMSO control signal; activation, % at 9 µM; 1.7% of 300,000 active; AID 504408, 2011;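 active means mean replicate activation of at least 50% with a set share of replicates each reaching 50%; inconclusive means only one of those two conditions met; inactive means mean below 50% and too few replicates reaching it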;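 further: 0% = median of the neutral control wells and 100% = twice that signal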
Calb FLC: C. albicans growth inhibition with fluconazole, primary screen, CaCi-2 strain, Alamar Blue fluorescence. 0.57% of 300,000 active. C. albicans CaCi-2 (fluconazole-resistant clinical isolate) + fluconazole, 48 h. growth inhibition, % (no concentration beside the values);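 active means growth inhibition above about 58% in most replicates, limit read from the data, passing the limit was not always enough; inconclusive means exactly half the replicates above a set limit; inactive means most replicates below a set limit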;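 further: all wells also contain fluconazole at 8 µg/ml as a sub-toxic cotreatment; 0% = median of DMSO wells and 100% = median of geldanamycin control wells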
HSF1 inhib: HSF1 inhibitors in luciferase reporter cells, primary screen, cell-based, NIH3T3, luminescence. NIH3T3-HGL HSE-luciferase, MG132-induced, luminescence 8 h; active compounds read low. activity change, negative = inhibition, % at 7.5 µM (by protocol). 0.77% of 300,000 active. AID 2098, 2009;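 active means more than half of replicate wells show activity change below -50%, luminescence cut by over half; inconclusive means some wells, but at most half, below -50%; inactive means no replicate well below -50%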;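 further: luciferase reports HSF-1 transcriptional activity via heat shock element; 0% = median of DMSO wells and -100% = zero luminescence signal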
* hit, by the source's call; ? = inconclusive; / = no result given. Only some compounds are listed: those with a hit (about 4.4% of all), similar ones and a draw of the others.

SMILES | HIF activator | T cruzi repl | HSF-1 act | Calb FLC | HSF1 inhib
C=CCN=c1scc(-c2ccc(F)cc2)n1/N=C/c1ccccn1 | 1.6 | -23.9 | 47.0 | 18.4 | 26.7
Cc1nn(-c2ccccc2)c(C)c1/C=N/NC(=O)CSc1nnc(SCc2ccccc2Cl)s1 | 2.8 | 23.3 | 68.3* | 3.0 | 40.9
CC(C)(C)NC(=O)CSc1nc2ccc(Nc3nc(N4CCOCC4)nc(N4CCOCC4)n3)cc2s1 | -0.2 | 57.9* | -5.5 | 11.9 | -8.0
O=C(CCCN1C(=O)C(c2ccccc2)Oc2cccnc21)NCCc1ccc(Cl)cc1 (stereo unspecified) | -0.3 | 14.8 | 12.2 | 1.8 | 12.9
CCOc1ccc(C2(C)CC(=O)N(C)C2=O)cc1 (stereo unspecified) | -1.5 | -16.5 | -3.3 | 3.9 | -2.9
COc1ccc(-c2cc(C(=O)Nc3ccccc3)on2)cc1 | 2.1 | -8.8 | 47.8 | 24.3 | 4.9
CCOC(=O)NCc1ccccc1 | -0.1 | -5.0 | 23.6 | 2.1 | 4.9
COc1cc2[nH]c(C(=O)N3CCc4ccccc43)cc2c(OC)c1OC | 2.5 | 14.1 | 14.9 | -3.1 | 16.0
CCOC(=O)N/N=C(/C)c1ccc([N+](=O)[O-])o1 | 0.1 | 57.5* | 4.2 | 18.9 | -3.6
Cc1cc(OCCCCn2ccnc2)cc(C)c1Cl | -1.0 | 68.6* | / | 49.1 | /
O=C(COS(=O)c1ccccc1)Nc1cc(Cl)ccc1N1CCOCC1 (stereo unspecified) | -0.3 | 0.8 | 5.9 | 64.3* | 3.2
CCn1c(-c2cc(-c3ccc(C)c(C)c3)nc3ccccc23)n[nH]c1=S | 0.9 | 21.5 | 19.1 | 17.4 | 17.6
O=C(Nc1ccc(S(=O)(=O)N2CCOCC2)cc1)c1ccc([N+](=O)[O-])o1 | 1.1 | 44.1 | 122.8* | 5.0 | 105.1
Cc1ccc(-n2nc(C)c3c2OC(N)=C(C#N)C3c2ccncc2)cc1 (stereo unspecified) | -0.3 | -7.3 | 62.1* | 33.0 | 17.3
Cc1ccc(-n2nc(C(=O)O)c3ccccc3c2=O)cc1C | -0.8 | -18.9 | -16.1 | -7.6 | -3.2
CC(/C=N/NC(=O)c1sc(N)nc1C)=C\c1ccccc1 | 1.8 | -1.6 | 74.7* | 14.1 | 43.5
O=C(O)c1ccc(-c2ccccc2)[nH]1 | -0.1 | -17.3 | 13.6 | 13.0 | 3.7
O=C(CN(CC1CCCO1)C(=O)CNS(=O)(=O)c1ccc(F)cc1)NC1CCCC1 (stereo unspecified) | 0.0 | 3.9 | 62.5* | -2.0 | 21.0
O=C(NCc1cccnc1)c1ccc(COc2ccccc2Cl)o1 | -0.2 | 5.7 | 4.7 | -7.9 | 9.8
O=C(CCC(=O)N(CC(=O)NC1CCCCC1)Cc1cccs1)Nc1nccs1 | -0.2 | 4.7 | -3.5 | -0.4 | -4.7
C=CCNC(=O)CSc1ccc(Cl)cc1 | -1.6 | -5.5 | -7.6 | -6.7 | -3.5
O=S(=O)(c1ccc(OC(F)(F)F)cc1)N1CCC(O)(c2cccc(C(F)(F)F)c2)CC1 | 1.8 | 36.3 | 9.3 | -1.4 | 2.5
CCOC(=O)C1CCCN(CCC(=O)Nc2cc(OC)ccc2OC)C1 (stereo unspecified) | -0.1 | 0.4 | -61.6 | -1.2 | -51.5*
COc1ccc(NC(=O)c2cc([N+](=O)[O-])ccc2O)cc1 | -6.4 | -21.9 | -68.9 | 83.0* | -73.5*
CCc1cccc2c1Sc1ccccc1CC2N1CCNCC1 (stereo unspecified) | -0.8 | 63.9* | -5.7 | -28.5 | 4.1
SMILES | HIF activator | T cruzi repl | HSF-1 act | Calb FLC | HSF1 inhib
COc1ccc(Cn2nnnc2C(c2ccccn2)N2CCN(c3cc(Cl)ccc3C)CC2)cc1 (stereo unspecified) | 0.2 | 65.2* | 12.0 | -8.7 | 0.7
CCCN(CC1CC1)c1nc(N)c(C#N)c(CC#N)c1C#N | 4.8 | 7.0 | 72.2* | -2.4 | 82.5
COc1cccc(CNc2cccc3cccnc23)c1O | 0.2 | 13.0 | 76.4* | -19.1 | 37.3
CCOC(=O)N1CCN(Cc2c(NC(=O)c3ccco3)sc(C)c2C)CC1 | 1.1 | 24.5 | 99.3* | -4.4 | 101.8
COc1cc(CNC2CCCC2)cc(OC)c1 | -29.2 | -34.9 | 59.3* | 16.9 | 27.7
CC(C)(CNC(=S)NCCc1ccccc1)CNC(=S)NCCc1ccccc1 | -0.5 | 64.9* | 29.4 | 5.0 | 14.7
O=Cc1s/c(=N\S(=O)(=O)c2ccccc2)n(CCCCl)c1Cl | -5.9 | 81.4* | 60.5* | -18.0 | 44.0
CSCC[C@H](NC(=O)N1CCn2c1nc1ccccc12)C(=O)NCc1ccco1 | -0.1 | -3.5 | 6.8 | -4.8 | -4.1
CCn1c(S(=O)(=O)O)nc2ccccc21 | 0.0 | -1.0 | -76.8 | -0.9 | -69.0*
CC(=O)C1CCCN(C(=O)c2ccc3oc(CCc4ccccc4)nc3c2)C1 (stereo unspecified) | 1.3 | -2.5 | -11.8 | 3.7 | -1.1
c1ccc(-c2ccc(-c3cn4c(n3)CCC4)cc2)cc1 | 0.9 | 4.3 | 35.5 | -31.8 | 6.8
O=[N+]([O-])c1ccc(S(=O)(=O)Nc2nc3ccccc3nc2Nc2ccccc2)cc1 | -0.3 | 46.4 | 40.3 | 105.5* | 5.0
c1ccc(Nc2nc3ccccc3[nH]2)nc1 | -9.0 | 11.2 | 62.4* | -9.1 | 13.6
Cc1cc2c3c(c1)C1(C(=O)N3C(C)(C)CC2C)C(C#N)=C(N)Oc2cc(O)ccc21 (stereo unspecified) | -0.7 | 66.2* | 67.1* | -20.2 | 23.7
NNC(=O)Cn1nc2n(c1=O)-c1ccccc1SC2 | -0.2 | -1.7 | 14.8 | -3.1 | -5.5
Cn1ncc(Cl)c1C(=O)NNC(=O)Nc1cccc2ccccc12 | / | / | / | 109.6* | /
COc1ccc(-c2nnc(SCc3ccccc3F)o2)cc1 | 1.1 | 6.9 | 53.7* | 0.5 | 33.0
O=C(Nc1ccc(N2CCOCC2)cc1)c1ccc([N+](=O)[O-])o1 | -0.6 | 6.0 | 145.9* | -0.9 | 127.9
Cc1cc(=O)n2nc(-c3ccc(C(F)(F)F)cc3)sc2n1 | 2.0 | 7.8 | -76.0 | -1.3 | -69.7*
O=C1CCCC(=O)C1=Cc1c[nH]c2ccccc12 | 0.6 | -12.0 | 22.1 | -0.6 | -5.5
CCCn1c(CC)nc([N+](=O)[O-])c1Sc1ccc(C)cc1 | -0.5 | 16.3 | 28.0 | -3.1 | 9.8
CSc1cc(-c2ccccc2)n(Cc2c(Cl)cccc2Cl)c(=O)c1C#N | 0.0 | -23.1 | -24.1 | -6.2 | -9.6
COc1cc(OC)c(NS(=O)(=O)c2c(C)[nH]c(=O)[nH]c2=O)cc1Cl | -1.8 | -8.9 | 0.8 | 6.1 | 3.7
CCN(C(=O)CSc1ncccc1C(=O)O)C1CCCCC1 | -0.1 | 9.5 | -16.3 | -3.8 | -7.4
COc1cc(-c2[nH]ncc2CN2CCN(Cc3cccs3)CC2)cc(OC)c1OC | -0.6 | 16.2 | -0.4 | 1.6 | -2.7
COc1cccc(/C=C/C(=O)c2cccc([N+](=O)[O-])c2)c1OC | 0.6 | -8.7 | 58.2* | 18.1 | 21.2
CCOC(=O)Cc1ncccc1C(=O)Nc1ccc(Oc2ccccc2)cc1 | 0.2 | 33.7 | 20.1 | 32.2 | 13.0
COCCCNC(=O)C1CCN(C(=O)c2cc3sccc3n2Cc2ccc(F)cc2)CC1 | / | -0.1 | 1.0 | 6.0 | 6.5
